Test results: ChEMBL document CHEMBL1134306, “New antimitotic agents with activity in multi-drug-resistant cell lines and in vivo efficacy in murine tumor models” (J Med Chem, 2001)

Assays:
HCT-15 = assay: Effective dose against HCT-15 cell line.; type: functional; details: Homo sapiens, read-out: ED50 (the source's name)
Method in brief: (§1)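 HCT-15 (MDR+) or NCI-H460 (MDR−) cells in growth medium treated with compounds over a range of concentrations for 48 h. Cells then trypsinized and counted per well with a Coulter counter. ED50 derived from cell number. Compounds at 1 μM or below were retested in both lines. Values reported as mean ± SD.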

NCI-H460 = assay: Effective dose against NCI-H460 cell line.; type: functional; details: Homo sapiens, read-out: ED50 (the source's name); method in brief: as §1
Mus musculus [1] = assay: (§2) Half-life following intravenous dosing, tested in vivo in mice; type: ADME, organism-based
[2] = Volume of distribution following intravenous dosing, tested in vivo in mice; type: ADME, organism-based; details: mouse, read-out: Vc
[3] = Oral bioavailability in mouse; type: ADME, organism-based; details: in vivo
Mus musculus [4] = assay: (§3) Area under the curve following intravenous dosing, integrated compound concentration with respect to time, tested in vivo in mice; type: ADME, organism-based
Mus musculus [5] = assay: (§4) Maximum plasma concentration following intravenous dosing, tested in vivo in mice; type: ADME, organism-based; design: route intravenous; details: in vivo
[6] = Integrated compound concentration with respect to time following oral dosing, tested in vivo in mice; type: ADME, organism-based; details: mouse
Mus musculus [7] = assay: Time to maximum plasma concentration following oral dosing, tested in vivo in mice; details: in vivo
[8] = as §2; type: ADME, organism-based; details: mouse
[9] = as §3; type: ADME, organism-based; details: mouse
[10] = as §4; type: ADME, organism-based; design: route intravenous; details: mouse, plasma
[11] = Time to maximum plasma concentration following oral dosing, tested in vivo in mice; details: mouse, plasma

For `COc1cc(C2OC(c3ccc(N(C)C)cc3)=NN2C(=O)CNC(C)=O)cc(OC)c1OC` (configuration not stated), the EC50 (HCT-15) was 0.18 µM and the EC50 (NCI-H460) was 0.48 µM.

For `CCCCNC(=O)c1c(OC)cc(C2OC(c3ccc(N)c(C)c3)=NN2C(C)=O)cc1OC` (configuration not stated), the EC50 (HCT-15) was 178 µM and the EC50 (NCI-H460) was 60 µM.

`COc1cc(C2OC(c3ccc(N(C)C)cc3)=NN2C=O)cc(OC)c1OC` (configuration not stated) gave an EC50 (HCT-15) of 0.096 µM and an EC50 (NCI-H460) of 0.12 µM.

Work on `CC(=O)O[C@H]1C(=O)[C@@]2(C)[C@H]([C@H](OC(=O)c3ccccc3)[C@]3(O)C[C@H](OC(=O)[C@H](O)[C@@H](NC(=O)c4ccccc4)c4ccccc4)C(C)=C1C3(C)C)[C@]1(OC(C)=O)CO[C@@H]1C[C@@H]2O` [PACLITAXEL] yielded an EC50 (HCT-15) of 0.54 µM and an EC50 (NCI-H460) of 0.015 µM.

Work on `COc1cc(C2CN=C(c3ccc4c(c3)CCN4C)O2)cc(OC)c1OC` (configuration not stated) yielded an EC50 (HCT-15) of 0.61 µM and an EC50 (NCI-H460) of 0.82 µM.

`COc1cc(C2OC(c3ccc(N(C)C)cc3)=NN2C(=O)COC(C)=O)cc(OC)c1OC` (configuration not stated) gave an EC50 (HCT-15) of 0.019 µM and an EC50 (NCI-H460) of 0.072 µM.

Compound `COc1ccc(C2=NCC(c3cc(OC)c(OC)c(OC)c3)O2)cc1N` (configuration not stated) has an EC50 (HCT-15) of 0.082 µM and an EC50 (NCI-H460) of 0.073 µM.

`COc1cc(-c2nnc(-c3ccc(N(C)C)cc3)o2)cc(OC)c1OC` gave an EC50 (HCT-15) of 92 µM and an EC50 (NCI-H460) of 106 µM.

With `COc1cc(C2CN=C(c3ccc4nc(O)oc4c3)O2)cc(OC)c1OC` (configuration not stated) the EC50 (HCT-15) was 4.3 µM and the EC50 (NCI-H460) was 72 µM.

Compound `COC(=O)N1N=C(c2ccc(N(C)C)cc2)OC1c1cc(OC)c(OC)c(OC)c1` (configuration not stated) has an EC50 (HCT-15) of 40 µM and an EC50 (NCI-H460) of 106 µM.

Compound `COc1cc(C2OC(c3ccc(N(C)C)cc3)=NN2C(=O)CN(C)C)cc(OC)c1OC` (configuration not stated) has an EC50 (HCT-15) of 80 µM and an EC50 (NCI-H460) of 74 µM.

With `COc1cc(C2OC(c3ccc(N(C)C)cc3)=NN2C(=O)CNC=O)cc(OC)c1OC` (configuration not stated) the EC50 (HCT-15) was 0.035 µM and the EC50 (NCI-H460) was 0.04 µM.

`COc1ccc(C2OC(c3ccc(N(C)C)cc3)=NN2C(C)=O)cc1OC` (configuration not stated) showed an EC50 (HCT-15) of 8.2 µM and an EC50 (NCI-H460) of 5.1 µM.

In the case of `COc1ccc(C2OC(c3ccc(N(C)C)cc3)=NN2C(C)=O)c(OC)c1OC` (configuration not stated), the EC50 (HCT-15) is reported as 7.5 µM and the EC50 (NCI-H460) is reported as 6.8 µM.

Compound `COc1cc(C2OC(c3ccc(N)c(C)c3)=NN2C(C)=O)cc(OC)c1OC` (configuration not stated) has a T1/2 (Mus musculus [1]) of 66 min, a Vd [2] of 2.2 L/kg and a bioavailability [3] of 7%. It also gave an AUC (Mus musculus [4]) of 2109 ng·h/mL, a Cmax (Mus musculus [5]) of 59 ng/mL and an AUC [6] of 147 ng·h/mL. It also gave an EC50 (HCT-15) of 0.042 µM, an EC50 (NCI-H460) of 0.059 µM and a T max (Mus musculus [7]) of 102 min.

Work on `COc1cc(C2OC(c3ccc(N(C)C)cc3)=NN2C(C)=O)cc(OC)c1OC` (configuration not stated) yielded a T1/2 (Mus musculus [1]) of 66 min, a Vd [2] of 3.3 L/kg and a bioavailability [3] of 4.9%. For the same compound, the AUC (Mus musculus [4]) was 3170 ng·h/mL, the Cmax (Mus musculus [5]) was 113 ng/mL and the AUC [6] was 155 ng·h/mL. It also gave an EC50 (HCT-15) of 0.033 µM, an EC50 (NCI-H460) of 0.044 µM and a T max (Mus musculus [7]) of 24 min.

Work on `COc1cc(-c2nnc(-c3ccc(N(C)C)cc3)s2)cc(OC)c1OC` yielded an EC50 (HCT-15) of 231 µM and an EC50 (NCI-H460) of 1000 µM.

In the case of `COc1cc(C2COC(c3ccc(N(C)C)cc3)O2)cc(OC)c1OC` (configuration not stated), the EC50 (HCT-15) is reported as 2.4 µM and the EC50 (NCI-H460) is reported as 8.3 µM.

Compound `COc1cc(C2OC(c3ccc(N(C)C)cc3)=NN2C(=O)CO)cc(OC)c1OC` (configuration not stated) has an EC50 (HCT-15) of 0.026 µM and an EC50 (NCI-H460) of 0.043 µM.

`COc1cc(C2OC(c3ccc(N(C)C)cc3)=NN2C(C)=O)cc(OC)c1OC(C)=O` (configuration not stated) gave an EC50 (HCT-15) of 78 µM and an EC50 (NCI-H460) of 13 µM.

`COc1cc(OC)c(C2OC(c3ccc(N(C)C)cc3)=NN2C(C)=O)c(OC)c1` (configuration not stated) gave an EC50 (HCT-15) of 71 µM and an EC50 (NCI-H460) of 40 µM.

`COc1cc(C2CN=C(c3ccc4c(ccn4C)c3)O2)cc(OC)c1OC` (configuration not stated) gave a half-life [8] of 114 min, a Vd [2] of 1.4 L/kg and a bioavailability [3] of 35%. The AUC [9] was 5120 ng·h/mL, the Cmax [10] was 799 ng/mL and the AUC [6] was 1780 ng·h/mL. For the same compound, the EC50 (HCT-15) was 0.018 µM, the EC50 (NCI-H460) was 0.028 µM and the Tmax [11] was 24 min.

Compound `CCOC(=O)C(=O)N1N=C(c2ccc(N(C)C)cc2)OC1c1cc(OC)c(OC)c(OC)c1` (configuration not stated) has an EC50 (HCT-15) of 45 µM and an EC50 (NCI-H460) of 33 µM.

`COc1cc(C2CN=C(c3ccc4[nH]ccc4c3)O2)cc(OC)c1OC` (configuration not stated) showed an EC50 (HCT-15) of 0.097 µM and an EC50 (NCI-H460) of 0.116 µM.

`COc1cc(OC)c(C2OC(c3ccc(N)c(C)c3)=NN2C(C)=O)cc1OC` (configuration not stated) gave an EC50 (HCT-15) of 198 µM and an EC50 (NCI-H460) of 1000 µM.

`COc1cc(C2OC(c3ccc(N(C)C)cc3)=NN2C(=O)CN)cc(OC)c1OC` (configuration not stated) showed an EC50 (HCT-15) of 0.65 µM and an EC50 (NCI-H460) of 0.66 µM.

Compound `COc1cc(-c2cc(-c3ccc(N)c(C)c3)nn2C(C)=O)cc(OC)c1OC` has an EC50 (HCT-15) of 365 µM and an EC50 (NCI-H460) of 1000 µM.

Compound `COc1cc(C2CN=C(c3ccc(C)c(N)c3)O2)cc(OC)c1OC` (configuration not stated) has an EC50 (HCT-15) of 0.082 µM and an EC50 (NCI-H460) of 0.063 µM.

Compound `CC(=O)N1N=C(c2ccc(N(C)C)cc2)OC1c1cc(C)c(C)c(C)c1` (configuration not stated) has an EC50 (HCT-15) of 1.5 µM and an EC50 (NCI-H460) of 5.7 µM.

In the case of `COc1cc(C2CN=C(c3ccc(N(C)C)cc3)O2)cc(OC)c1OC` (configuration not stated), the half-life [8] is reported as 48 min, the Vd [2] is reported as 3.3 L/kg and the bioavailability [3] is reported as 49%. The AUC [9] was 3410 ng·h/mL, the Cmax [10] was 891 ng/mL and the AUC [6] was 1660 ng·h/mL. It also gave an EC50 (HCT-15) of 0.12 µM, an EC50 (NCI-H460) of 0.35 µM and a Tmax [11] of 54 min.

With `COC(=O)c1c(OC)cc(C2OC(c3ccc(N)c(C)c3)=NN2C(C)=O)cc1OC` (configuration not stated) the EC50 (HCT-15) was 0.28 µM and the EC50 (NCI-H460) was 0.51 µM.

In the case of `COc1cc(C2CN=C(c3ccc4c(c3)CCCN4C)O2)cc(OC)c1OC` (configuration not stated), the EC50 (HCT-15) is reported as 0.66 µM and the EC50 (NCI-H460) is reported as 0.32 µM.

For `COc1cc(C2OC(c3cccc(N(C)C)c3)=NN2C(C)=O)cc(OC)c1OC` (configuration not stated), the EC50 (HCT-15) was 0.16 µM and the EC50 (NCI-H460) was 0.26 µM.

Work on `COc1cc(C2OC(c3ccc(N)c(C)c3)=NN2C(C)=O)cc2c1OCO2` (configuration not stated) yielded an EC50 (HCT-15) of 0.62 µM and an EC50 (NCI-H460) of 0.63 µM.

For `COc1cc(C2OC(c3ccc(N(C)C)cc3)=NN2C(=O)CN=[N+]=[N-])cc(OC)c1OC` (configuration not stated), the EC50 (HCT-15) was 0.15 µM and the EC50 (NCI-H460) was 0.53 µM.

With `COc1cc(C2OC(c3ccccc3N(C)C)=NN2C(C)=O)cc(OC)c1OC` (configuration not stated) the EC50 (HCT-15) was 65 µM and the EC50 (NCI-H460) was 109 µM.

`COc1cc(C2SC(c3ccc(N(C)C)cc3)=NN2C(C)=O)cc(OC)c1OC` (configuration not stated) gave an EC50 (HCT-15) of 0.61 µM and an EC50 (NCI-H460) of 0.35 µM.
